From ChEMBL document CHEMBL3808334, “Synthesis and in vitro evaluation of novel triazine analogues as anticancer agents and their interaction studies with bovine serum albumin” (Eur J Med Chem, 2016)

Tests used:
NCI-H460 [1] = assay: Growth inhibition of human NCI-H460 cells assessed as cell growth at 10 uM incubated for 48 hrs by sulforhodamine B assay; type: functional; conditions: NCI-H460, 48 h, read-out: Activity
[2] = Growth inhibition of human COLO205 cells assessed as cell growth at 10^-6 M incubated for 48 hrs by sulforhodamine B assay; type: functional; conditions: COLO 205, 48 h, read-out: Activity
Outline: (§1)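 Cells seeded at 5,000–40,000/well according to doubling time and preincubated 24 h at 37 °C, 5% CO2. Time-zero plates were TCA-fixed. DMSO concentrate was diluted in medium with 50 µg/ml gentamicin to give five concentrations (10-fold or ½ log steps), then exposed 48 h. Cells were TCA-fixed, stained with 0.4% SRB and read at 515 nm. Percent growth was taken against time-zero and control; GI50, TGI and LC50 derived.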

EKVX = assay: Growth inhibition of human EKVX cells incubated for 48 hrs by sulforhodamine B assay; type: functional; outline: as §1
[3] = Growth inhibition of human HOP92 cells incubated for 48 hrs by sulforhodamine B assay; type: functional; conditions: HOP-92, 48 h; outline: as §1
[4] = Growth inhibition of human SNB19 cells assessed as cell growth at 10^-8 M incubated for 48 hrs by sulforhodamine B assay; type: functional; conditions: SNB-19, 48 h, read-out: Activity
NCI-H460 [5] = assay: Growth inhibition of human NCI-H460 cells assessed as cell growth at 10^-8 M incubated for 48 hrs by sulforhodamine B assay; type: functional; conditions: NCI-H460, 48 h, read-out: Activity
K562 [6] = assay: Growth inhibition of human K562 cells assessed as cell growth at 10^-6 M incubated for 48 hrs by sulforhodamine B assay; type: functional; conditions: K562, 48 h, read-out: Activity
KM12 = assay: Growth inhibition of human KM12 cells assessed as cell growth at 10^-7 M incubated for 48 hrs by sulforhodamine B assay; type: functional; conditions: KM12, 48 h, read-out: Activity
[7] = Growth inhibition of human melanoma cells incubated for 48 hrs by sulforhodamine B assay; type: functional; conditions: Melanoma cell; for CC50: read-out: LC50 (the source's name)
NCI-H226 = assay: Growth inhibition of human NCI-H226 cells assessed as cell growth at 10^-4 M incubated for 48 hrs by sulforhodamine B assay; type: functional; conditions: NCI-H226, 48 h, read-out: Activity
[8] = Growth inhibition of human OVCAR3 cells assessed as cell growth at 10 uM incubated for 48 hrs by sulforhodamine B assay; type: functional; conditions: OVCAR-3, 48 h, read-out: Activity
MCF7 [9] = assay: Growth inhibition of human MCF7 cells assessed as cell growth at 10^-7 M incubated for 48 hrs by sulforhodamine B assay; type: functional; conditions: MCF7, 48 h, read-out: Activity
[10] = Growth inhibition of human SKOV3 cells incubated for 48 hrs by sulforhodamine B assay; type: functional; conditions: SK-OV-3, 48 h
Outline: (§2)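 Cells were plated at 5,000–40,000 per well according to doubling time and preincubated 24 h at 37 °C in 5% CO2; time-zero plates were then TCA-fixed. Five concentrations (10-fold or ½-log dilutions, DMSO stock) were incubated 48 h. Cells were TCA-fixed, stained with 0.4% SRB and read at 515 nm. GI50 was taken where [(Ti−Tz)/(C−Tz)]×100 = 50.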

[11] = Growth inhibition of human SNB19 cells incubated for 48 hrs by sulforhodamine B assay; type: functional; conditions: SNB-19, 48 h; outline: as §2
Albumin = Albumin (Bos taurus, UniProt P02769); assay: Binding affinity to bovine serum albumin assessed as red shift in emission intensity up to 20 uM by fluorescence spectroscopic analysis relative to control; type: ADME; conditions: cattle, isolated protein
Sequence of Albumin (P02769 whole entry): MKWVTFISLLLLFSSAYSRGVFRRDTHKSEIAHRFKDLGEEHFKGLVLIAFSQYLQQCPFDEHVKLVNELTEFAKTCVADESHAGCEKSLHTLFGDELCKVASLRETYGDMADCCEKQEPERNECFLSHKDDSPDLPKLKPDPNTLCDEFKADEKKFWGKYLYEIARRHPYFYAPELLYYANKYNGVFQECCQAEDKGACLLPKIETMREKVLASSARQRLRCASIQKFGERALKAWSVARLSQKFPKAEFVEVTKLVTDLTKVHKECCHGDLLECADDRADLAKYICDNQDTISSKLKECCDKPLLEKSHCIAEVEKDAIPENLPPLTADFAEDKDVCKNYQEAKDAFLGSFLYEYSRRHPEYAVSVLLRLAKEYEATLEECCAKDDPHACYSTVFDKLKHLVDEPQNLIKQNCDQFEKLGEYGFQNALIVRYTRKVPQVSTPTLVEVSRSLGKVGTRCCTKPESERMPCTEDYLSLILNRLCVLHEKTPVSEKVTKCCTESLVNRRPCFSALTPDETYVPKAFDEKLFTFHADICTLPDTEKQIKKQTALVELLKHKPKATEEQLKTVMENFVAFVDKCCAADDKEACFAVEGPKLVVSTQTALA
Outline: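 Fluorescence titration of 10 µM BSA in 0.1 M phosphate buffer pH 7.4 with compound at 0–20 µM, diluted from DMSO stocks. Excitation 280 nm, slit 10 nm, 1 cm quartz cell, 300 K. Changes in the 350 nm Trp emission, new bands near 370–373 nm and isoemissive points are read against BSA alone.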

SK-MEL-5 = assay: Growth inhibition of human SK-MEL-5 cells assessed as cell growth at 10 uM incubated for 48 hrs by sulforhodamine B assay; type: functional; conditions: SK-MEL-5, 48 h, read-out: Activity
[12] = Growth inhibition of human OVCAR3 cells incubated for 48 hrs by sulforhodamine B assay; type: functional; conditions: OVCAR-3, 48 h; outline: as §2
[13] = Growth inhibition of human HL-60(TB) cells assessed as cell growth at 10^-8 M incubated for 48 hrs by sulforhodamine B assay; type: functional; conditions: HL-60, 48 h, read-out: Activity
Outline: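 Cells plated at 5,000–40,000/well according to doubling time and preincubated 24 h at 37 °C, 5% CO₂, with time-zero plates TCA-fixed. Drugs were kept as DMSO concentrates at 400× the top concentration and diluted in medium with 50 µg/ml gentamicin. Five 10-fold or ½-log dilutions were run for 48 h, followed by SRB staining and A515. Percent growth = (Ti−Tz)/(C−Tz)×100, or (Ti−Tz)/Tz×100 when Ti<Tz.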

HT-29 = assay: Growth inhibition of human HT-29 cells assessed as cell growth at 10^-7 M incubated for 48 hrs by sulforhodamine B assay; type: functional; conditions: HT-29, 48 h, read-out: Activity
MCF7 [14] = assay: Growth inhibition of human MCF7 cells assessed as cell growth at 10^-5 M incubated for 48 hrs by sulforhodamine B assay; type: functional; conditions: MCF7, 48 h, read-out: Activity
Malme-3M = assay: Growth inhibition of human MALME-3M cells assessed as cell growth at 10^-4 M incubated for 48 hrs by sulforhodamine B assay; type: functional; conditions: read-out: Activity
[15] = Growth inhibition of human RXF393 cells assessed as cell growth at 10^-8 M incubated for 48 hrs by sulforhodamine B assay; type: functional; conditions: RXF 393, 48 h, read-out: Activity
K562 [16] = assay: Growth inhibition of human K562 cells assessed as cell growth at 10^-8 M incubated for 48 hrs by sulforhodamine B assay; type: functional; conditions: K562, 48 h, read-out: Activity
[17] = read-out: LC50 (the source's name)
[18] = read-out: pLC50 (the source's name) (converted)

## Clc1ccc(-c2nc(Nc3ccc(-c4nc5ccccc5[nH]4)cc3)nc(N3CCOCC3)n2)cc1
NCI-H460 [1]
  growth at 10 µM: -80.3%
[2]
  growth at 1 µM: 2%
EKVX; read-out: GI50
  GI50: 1.14 µM
EKVX; read-out: TGI
  TGI: 2.63 µM
EKVX; read-out: pGI50 (converted)
  GI50: 1.15 µM
EKVX; read-out: pTGI (converted)
  TGI: 2.63 µM
[3]; read-out: GI50
  GI50: 1.3 µM
[3]; read-out: LC50
  LC50 (concentration killing 50% of starting cells): 5.61 µM
[3]; read-out: TGI
  TGI: 2.7 µM
[3]; read-out: pGI50 (converted)
  GI50: 1.29 µM
[3]; read-out: pLC50 (converted)
  LC50 (concentration killing 50% of starting cells): 5.62 µM
[3]; read-out: pTGI (converted)
  TGI: 2.69 µM
[4]
  growth at 0.01 µM: 102%
NCI-H460 [5]
  growth at 0.01 µM: 101%
K562 [6]
  growth at 1 µM: -63%
KM12
  growth at 0.1 µM: 97%
[7]
  GI50: 1.07 µM
  TGI: 2.48 µM
  CC50: 5.79 µM
NCI-H226
  growth at 100 µM: -25%
[8]
  growth at 10 µM: -95.6%
MCF7 [9]
  growth at 0.1 µM: 86%
[10]; read-out: GI50
  GI50: 1.84 µM
[10]; [17]
  CC50: 100 µM
[10]; read-out: TGI
  TGI: 3.28 µM
[10]; read-out: pGI50 (converted)
  GI50: 1.82 µM
[10]; [18]
  CC50: 100 µM
[10]; read-out: pTGI (converted)
  TGI: 3.31 µM
[11]; read-out: GI50
  GI50: 0.379 µM
[11]; read-out: pGI50 (converted)
  GI50: 0.38 µM
Albumin
  Activity: 22 nm
SK-MEL-5
  growth at 10 µM: -97.6%
[12]; read-out: GI50
  GI50: 0.374 µM
[12]; [17]
  CC50: 3.99 µM
[12]; read-out: TGI
  TGI: 1.37 µM
[12]; read-out: pGI50 (converted)
  GI50: 0.372 µM
[12]; [18]
  CC50: 3.98 µM
[12]; read-out: pTGI (converted)
  TGI: 1.38 µM
[13]
  growth at 0.01 µM: 97%
HT-29
  growth at 0.1 µM: 99%
MCF7 [14]
  growth at 10 µM: -66%
Malme-3M
  growth at 100 µM: -16%
[15]
  growth at 0.01 µM: 100%
K562 [16]
  growth at 0.01 µM: 96%

## c1ccc2[nH]c(-c3ccc(Nc4nc(N5CCCCC5)nc(N5CCOCC5)n4)cc3)nc2c1
NCI-H460 [1]
  growth at 10 µM: 0.81%
[2]
  growth at 1 µM: 92%
EKVX; read-out: GI50
  GI50: 2.68 µM
EKVX; read-out: LC50
  LC50: > 100 µM
EKVX; read-out: TGI
  TGI: > 100 µM
EKVX; read-out: pGI50 (converted)
  GI50: 2.69 µM
EKVX; read-out: pLC50 (converted)
  LC50: > 100 µM
EKVX; read-out: pTGI (converted)
  TGI: > 100 µM
[3]; read-out: GI50
  GI50: 1.99 µM
[3]; read-out: LC50
  LC50 (concentration killing 50% of starting cells): 9.34 µM
[3]; read-out: TGI
  TGI: 4.32 µM
[3]; read-out: pGI50 (converted)
  GI50: 2 µM
[3]; read-out: pLC50 (converted)
  LC50 (concentration killing 50% of starting cells): 9.33 µM
[3]; read-out: pTGI (converted)
  TGI: 4.37 µM
[4]
  growth at 0.01 µM: 101%
NCI-H460 [5]
  growth at 0.01 µM: 101%
K562 [6]
  growth at 1 µM: 109%
KM12
  growth at 0.1 µM: 103%
[7]
  GI50: 1.95 µM
  TGI: 4.18 µM
  CC50: 11.8 µM
NCI-H226
  growth at 100 µM: -36%
[8]
  growth at 10 µM: 10.9%
MCF7 [9]
  growth at 0.1 µM: 91%
[10]; read-out: GI50
  GI50: 2.37 µM
[10]; [17]
  CC50: 26.9 µM
[10]; read-out: TGI
  TGI: 5.43 µM
[10]; read-out: pGI50 (converted)
  GI50: 2.34 µM
[10]; [18]
  CC50: 26.9 µM
[10]; read-out: pTGI (converted)
  TGI: 5.37 µM
[11]; read-out: GI50
  GI50: 3.73 µM
[11]; [17]
  CC50: > 100 µM
[11]; read-out: TGI
  TGI: 81.9 µM
[11]; read-out: pGI50 (converted)
  GI50: 3.72 µM
[11]; [18]
  CC50: > 100 µM
[11]; read-out: pTGI (converted)
  TGI: 81.3 µM
Albumin
  Activity: 25 nm
SK-MEL-5
  growth at 10 µM: -90.8%
[12]; read-out: GI50
  GI50: 2.4 µM
[12]; [17]
  CC50: > 100 µM
[12]; read-out: TGI
  TGI: 6.19 µM
[12]; read-out: pGI50 (converted)
  GI50: 2.4 µM
[12]; [18]
  CC50: > 100 µM
[12]; read-out: pTGI (converted)
  TGI: 6.17 µM
[13]
  growth at 0.01 µM: 98%
HT-29
  growth at 0.1 µM: 105%
MCF7 [14]
  growth at 10 µM: -10%
Malme-3M
  growth at 100 µM: -80%
[15]
  growth at 0.01 µM: 96%
K562 [16]
  growth at 0.01 µM: 103%
